What is called Ki is the dissociation constant of the complex between target and ligand, obtained from inhibition or displacement.

For two compounds, Activity, Ki and Ratio Ki results are on record in ChEMBL document CHEMBL4706681, “New 2-Pyrazoline and Hydrazone Derivatives as Potent and Selective Monoamine Oxidase A Inhibitors” (J Med Chem, 2021).

Molecules are shown by their SMILES. Activity calls are given as the source filed them. The rule behind the calls is not given here.

A short description of data set [1]: Ex vivo inhibition of MAOA in CD1 mouse brain homogenates assessed as dopamine levels at 20 mg/kg, po administered as single acute dose via gavage and measured after 1 hr by ELISA kit method (reference value: 7.08 +/- 0.58 ug/g). It is filed as functional.
Data set [2] is described as follows: Ex vivo inhibition of MAOA in CD1 mouse brain homogenates assessed as inhibition of 5-HT deamination by measuring 5-HIAA metabolite levels at 20 mg/kg, po administered as single acute dose via gavage and measured after 1 hr by HPLC analysis (reference value: 0.28 +/- 0.011 ug/g). Type of data set: functional.
Data set [3] can be described thus: Ex vivo inhibition of MAOA in CD1 mouse brain homogenates assessed as MAOA level at 20 mg/kg, po administered as subchronic dose via gavage for 7 days and measured 1 hr post last dose by monoamine oxidase assay (reference value: 0.40 +/- 0.005 nmol/min/mg). It is filed as functional. The conditions noted are these: time 7 day.
Data set [4] can be described thus: Effect on locomotor activity in CD1 mouse assessed as total distance traveled at 20 mg/kg, po administered via gavage for 7 days by open field test. Type of data set: ADME, organism-based. To be noted: in vivo, 168 h, time 7 day. A digest of the protocol: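 Each mouse placed in the centre of a 50 × 50 × 30 cm black box and video-tracked; total distance travelled over 5 min; n = 8–10.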

Data set [5] deals with Mus musculus. Kind of data set: Antidepressant-like activity in CD1 mouse assessed as reduction in immobility time at 10 mg/kg, po administered as subchronic dose via gavage for 7 days and measured 1 h post last dose by Porsolt-forced swim test. Type of data set: functional, organism-based. The conditions noted are these: time 7.0 day. A digest of the protocol:
(§1)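 Male albino CD-1 mice (20–25 g), 12 h light/dark, food and water ad libitum. Dosed by oral gavage once daily for 7 days in 200 μL 0.5% CMC; vehicle-only controls. […] Forced swim test run 1 h after the last dose. Immobility scored every 60 s over 6 min; n = 8–12.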

Data set [6] concerns the target T1, Amine oxidase [flavin-containing] A (Homo sapiens, UniProt P21397).
T1 sequence (P21397 whole entry): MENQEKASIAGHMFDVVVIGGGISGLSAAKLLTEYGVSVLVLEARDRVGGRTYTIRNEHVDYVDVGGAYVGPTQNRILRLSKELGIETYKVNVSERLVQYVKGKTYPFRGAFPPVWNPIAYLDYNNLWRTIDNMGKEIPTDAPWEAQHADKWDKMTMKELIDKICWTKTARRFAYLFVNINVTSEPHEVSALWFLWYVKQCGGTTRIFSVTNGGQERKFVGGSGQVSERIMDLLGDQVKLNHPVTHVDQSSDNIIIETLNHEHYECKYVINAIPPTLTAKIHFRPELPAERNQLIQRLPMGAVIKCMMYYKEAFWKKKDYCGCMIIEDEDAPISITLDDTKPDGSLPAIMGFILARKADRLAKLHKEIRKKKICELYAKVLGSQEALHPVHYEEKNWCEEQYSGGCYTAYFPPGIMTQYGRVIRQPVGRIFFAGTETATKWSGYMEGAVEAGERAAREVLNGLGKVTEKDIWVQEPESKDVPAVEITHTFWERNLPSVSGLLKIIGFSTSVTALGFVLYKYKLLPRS
Description: Inhibition of recombinant human MAO-A expressed in baculovirus infected BTI insect cells using p-tyramine as substrate incubated for 30 mins by Amplex red reagent based fluorescence analysis.

Data set [7] can be described thus: Selectivity index, ratio of Ki for inhibition of recombinant human MAO-A to Ki for inhibition of recombinant human MAO-B using p-tyramine as substrate.
In data set [8] the test system is Mus musculus. Description: Antidepressant-like activity in CD1 mouse assessed as reduction in immobility time at 30 mg/kg, po administered via gavage for 7 days and measured 1 h post last dose by Porsolt-forced swim test. To be noted: time 7.0 day. Type of data set: functional, organism-based. The essentials:
as §1

Data set [9] can be described thus: Ex vivo inhibition of MAOA in CD1 mouse brain homogenates assessed as assessed as inhibition of 5-HT deamination by measuring 5-HIAA metabolite levels at 30 mg/kg, po administered as single acute dose via gavage and measured after 1 hr by HPLC analysis (reference value: 0.28 +/- 0.011 ug/g). Type of data set: functional.

Consider `O=C(NCCN1CCOCC1)c1ccc(Cl)cc1` [MOCLOBEMIDE], for which the Activity in [1] was 7.1 µg/g; in data set [2] it was 0.32 µg/g; in data set [3] it was 0.33 nmol/min/mg; in data set [4], “Non-Toxic”. Further, in the data set with Mus musculus [5], the result was Active.
As to `COc1ccc(C2=NN(C(=O)Cn3c(=O)oc4ccc(C)cc43)C(c3cccc(OC)c3OC)C2)cc1` (centres undefined), the Ki in data set [6] is 9 nM. Also, in data set [7], the Ratio Ki is 1.37 10^-5No_unit. Also, in the data set with Mus musculus [8], the outcome was Active. In [9], the Activity turned out to be 0.35 µg/g.
